Assay outcomes deposited in PubChem BioAssay by Broad Institute.
These entries were drawn from the full list.
PGC1a acetyl up = compounds raising PGC1a acetylation signal, primary screen, PGC1a modulator project, cell-based, U2OS, AlphaScreen, signal-increasing mode; AID 651723, 2012; hit rate 0.21% among 350,000; activation, % at 15.6 µM; overnight;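 active = every replicate reaching activation of at least 50%, whatever the mean replicate activation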;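 note: hits raise the AlphaScreen acetylation signal above neutral controls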
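detection = AlphaScreen lysate read | assay system = U2OS cells expressing flag-PGC1a plus GCN5 | input = 7000 cells/well | dosing = one concentration | times = compound overnight at 37 °C, each detection step 1 h RT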
* marks the source's active call; other numbers are inactive results.

SMILES	PGC1a acetyl up
OCC1(Cc2ccc(F)cc2F)CCCN(Cc2ccc(Cl)cc2)C1 (centres undefined)	-46
C[C@@H]1CN([C@H](C)CO)C(=O)c2cc(NC(=O)Nc3ccc(F)cc3)ccc2O[C@@H](C)CCCCO[C@@H]1CN(C)C(=O)NC1CCCCC1	-53
COc1ccccc1OCCn1cc(/C=N/NC(=O)c2ccncc2)c2ccccc21	-50
COc1ccc2c(c1)sc1nc(-c3ccccc3)cn12	71*
C[C@@H]1CN([C@H](C)CO)C(=O)c2cc(/C=C/c3ccccc3)cnc2O[C@@H]1CN(C)Cc1cccnc1	-65
O=C1c2ccsc2SCCN1Cc1cccc(Cl)c1	50*
Cc1ccc(NC(=S)c2ccncc2)cc1	66*
O=C(N/N=C/c1ccc(OC2CSC2)cc1)c1ccc(CN2CCOCC2)cc1	-42
CN(C)c1ccc(/C=C/c2ccc3c4ccccc4ccc3[n+]2-c2ccccc2)cc1	-44
CCc1nnc(NC(=O)Cc2ccc(S(=O)(=O)N3CCCCC3)cc2)s1	65*
C[C@@H]1CN([C@@H](C)CO)C(=O)c2cc(NC(=O)CCCN(C)C)ccc2O[C@@H](C)CCCCO[C@@H]1CN(C)Cc1ccc(C(F)(F)F)cc1	-110
COc1cccc(NC(=O)CN(C)C(=O)CNC(=O)c2ccccc2F)c1	-45
CCC(=O)Nc1ccc2c(c1)OC[C@@H](C)N(C(=O)c1cnccn1)C[C@H](C)[C@H](OC)CN(C)C2=O	-59
O=S(=O)(Nc1nc2c(s1)CCCC2)c1ccc(F)cc1	-49
CC(C)(c1ccccc1)c1ccc(OCCCNCCO)cc1	88*
CC1(Cc2ccc(Cl)cc2)C(=O)Nc2ccc(-c3cccnc3)cc21 (centres undefined)	-46
COc1cccc2c1C(CO)N1C(C#N)C3CC(C(=O)O)C(C1C2)N3C (centres undefined)	-66
CCOC(=O)C1=C(C)N=c2s/c(=C\c3cccc(OCC(=O)O)c3)c(=O)n2C1c1ccccc1OC (centres undefined)	-55
Cc1ccccc1NC1=C/C(=N\S(=O)(=O)c2cccs2)c2ccccc2C1=O	-88
CC(=O)N(c1cccc(C)c1)S(=O)(=O)c1ccc(Cl)cc1	-53
CCCCN(CCCC)CCNC(=O)c1ccc2nc(-c3ccccc3NC(C)=O)c(=O)[nH]c2c1	-42
O=C(c1cccc(Cl)c1)N1CCN(c2ccc(N3CCOCC3)nn2)CC1	-46
O=CNCCc1nc2ccccc2n1CCc1ccccc1	-53
O=C(Nc1cccc(NC(=O)c2cccs2)c1)c1ccc([N+](=O)[O-])o1	94*
C[C@H](CO)N1C[C@H](C)[C@H](CN(C)S(=O)(=O)c2ccccc2C#N)OCc2cnnn2CCCC1=O	-41
SMILES	PGC1a acetyl up
COc1ccc(N(C)S(=O)(=O)c2cccc(C(=O)Nc3ccc(-n4cnnn4)cc3)c2)cc1	67*
CCN1/C(=C/C(C)=C/c2sc3ccccc3[n+]2CC)Sc2ccccc21	98*
O=C(c1ccc(N2CCCC2=O)cc1)N1CCCCCC1	-42
Cc1ccccc1Nc1ncnc2c1cnn2-c1ccccc1	-63
CN(Cc1ccccc1)C(=O)c1ccc2c(c1)NC(=O)C(N1CCOCC1)S2 (centres undefined)	-49
O=C(CN1C(=O)C2C3CC(C(Br)C3Br)C2C1=O)OCC(=O)c1cccc([N+](=O)[O-])c1 (centres undefined)	-76
CC(=O)Nc1cccc(OCC(=O)Nc2ccccc2)c1	51*
COCCNC(=O)CN1CCC(NC(=O)C(C)(C)C)CC1	-45
CCCS(=O)(=O)N1CCCC(C(=O)NCCCOC(C)C)C1 (centres undefined)	-64
O=C(Nc1cc(C(F)(F)F)ccc1N1CCOCC1)c1ccccc1	63*
COC(=O)c1cc(C(=O)N2CCN(c3cccc(Cl)c3)CC2)cc([N+](=O)[O-])c1	78*
O=C(C/C=N/OCc1c(Cl)cccc1Cl)c1cnc(-c2ccccc2)s1	-47
CCCCSc1ccc(NC(=O)c2cccnc2)cc1	70*
COc1ccc(C2CCc3cc4c(cc3C2=NOC(C)=O)OCO4)cc1OC (centres undefined)	56*
C[C@@H]1CN([C@H](C)CO)S(=O)(=O)c2ccc(-c3cncnc3)cc2O[C@H]1CN(C)Cc1cccnc1	-50
COc1ccc([N+](=O)[O-])cc1NCc1ccccc1	84*
Cn1nnnc1Sc1ncnc2scc(-c3cc4ccccc4o3)c12	106*
CC1OC(CC(=O)O)CC2=C1C(=O)c1c(O)cccc1C2=O (centres undefined)	-75
CNC(=O)c1nnsc1S(=O)c1ccc(Cl)cc1 (centres undefined)	117*
O=C(c1ccco1)N1N=C(c2ccc(Cl)cc2)CC1(O)C(F)(F)F (centres undefined)	-42
C/C(=N\NC(=O)CN1CCCCC1)c1ccccc1O	-44
CCOC(=O)CN1C(=O)C(Sc2n[nH]c(-c3ccc(C)cc3)n2)CCc2ccccc21 (centres undefined)	59*
Cc1cccc2cc(CN(Cc3ccc(F)cc3)Cc3nnnn3C3CCCC3)c(=O)[nH]c12	-53
CCCCC(=O)NCCc1cc2c(OC)ccc(OC)c2[nH]c1=O	-44
O=P(COCCOCCOCCOCP(=O)(c1ccccc1)c1ccccc1)(c1ccccc1)c1ccccc1	-44
SMILES	PGC1a acetyl up
Cc1c(C(=O)N2CCN(c3ccccn3)CC2)sc2ncnc(N3CCN(c4ccccc4)CC3)c12	-40
NC(=O)C1CCN(C2=C(Cl)C(=O)c3ccccc3C2=O)CC1	66*
Cc1cc(C)cc(NC(=O)c2ccc([N+](=O)[O-])o2)c1	247*
COc1ccc(C2(NC(C)=O)CCN(C(=O)CCC(=O)O)CC2)cc1	-49
CC(=O)Nc1nc(C)c(Oc2ccc(Cl)cc2)c(=O)[nH]1	-45
Nc1cc(N)nc(SCC(=O)Nc2ccccc2N2CCOCC2)n1	-41
CCCc1cc(=O)oc2cc(C)cc(O)c12	-43
COc1ccc(NC(=O)/C(Cl)=C(/Cl)S(=O)Cc2ccc(Cl)cc2)cn1 (centres undefined)	-100
CC(=O)Oc1ccc(-c2csnn2)cc1	-95
COc1cccc(S(=O)(=O)N[C@H]2CC[C@H](CC(=O)NCc3ccc(F)cc3)O[C@@H]2CO)c1	-55
CC(=O)Nc1ccc(NS(=O)(=O)c2ccc(C)cc2)cc1[N+](=O)[O-]	58*
COc1ccc(/C=N/NC(=O)Cn2cnc3ccccc3c2=O)cc1OC	-53
Nc1nn(-c2ccccc2)nc1C(=O)OCc1ccccc1	-72
Cc1cc(OCC(=O)NNC(=O)c2cnccn2)cc(C)c1Cl	-85
COc1cccc(C2c3[nH]c4ccccc4c3CCN2Cc2cnc(C)s2)c1OC (centres undefined)	70*
O=[N+]([O-])c1ccc(N=Nc2c(Cl)cc(O)cc2Cl)cc1	53*
COc1ccccc1N=C1NC(=O)/C(=C/c2ccc(N(C)C)cc2)S1	55*
CCOC(=O)c1c(C)n(C)c2cc(Br)c(O)c(O)c12	-47
CCC(C)(C)n1nnnc1CN(Cc1ccc(Cl)cc1)Cc1ccco1	82*
